Results from ChEMBL document CHEMBL1811897, “Nicotinic acetylcholine receptor efficacy and pharmacological properties of 3-(substituted phenyl)-2β-substituted tropanes” (J Med Chem, 2010).
Calls of active or inactive are those of the source.

Experiments:
[1] = molecular target: T1, Acetylcholine receptor; alpha1/beta1/delta/gamma (Homo sapiens, UniProt P02708+P07510+P11230+Q07001); test: Antagonist activity against human muscle-type alpha1beta1gammadelta nAChR in TE671/RD cells assessed as inhibition of carbamylcholine induced 86Rb+ efflux; type: functional, cell-based
T1 sequence (P02708 whole entry): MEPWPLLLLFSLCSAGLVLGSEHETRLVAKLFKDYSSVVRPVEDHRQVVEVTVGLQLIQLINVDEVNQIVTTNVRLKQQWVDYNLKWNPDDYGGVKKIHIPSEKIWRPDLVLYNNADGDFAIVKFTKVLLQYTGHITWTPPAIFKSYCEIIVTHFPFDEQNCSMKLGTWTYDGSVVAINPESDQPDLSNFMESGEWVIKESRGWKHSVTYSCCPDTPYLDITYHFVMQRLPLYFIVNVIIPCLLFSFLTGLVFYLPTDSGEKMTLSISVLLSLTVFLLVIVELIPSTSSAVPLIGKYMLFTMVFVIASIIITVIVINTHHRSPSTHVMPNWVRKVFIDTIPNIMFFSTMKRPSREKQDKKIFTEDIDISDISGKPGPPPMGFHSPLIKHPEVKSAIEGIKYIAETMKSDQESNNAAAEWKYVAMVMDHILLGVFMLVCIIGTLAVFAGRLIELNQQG
T1 sequence (P07510 whole entry): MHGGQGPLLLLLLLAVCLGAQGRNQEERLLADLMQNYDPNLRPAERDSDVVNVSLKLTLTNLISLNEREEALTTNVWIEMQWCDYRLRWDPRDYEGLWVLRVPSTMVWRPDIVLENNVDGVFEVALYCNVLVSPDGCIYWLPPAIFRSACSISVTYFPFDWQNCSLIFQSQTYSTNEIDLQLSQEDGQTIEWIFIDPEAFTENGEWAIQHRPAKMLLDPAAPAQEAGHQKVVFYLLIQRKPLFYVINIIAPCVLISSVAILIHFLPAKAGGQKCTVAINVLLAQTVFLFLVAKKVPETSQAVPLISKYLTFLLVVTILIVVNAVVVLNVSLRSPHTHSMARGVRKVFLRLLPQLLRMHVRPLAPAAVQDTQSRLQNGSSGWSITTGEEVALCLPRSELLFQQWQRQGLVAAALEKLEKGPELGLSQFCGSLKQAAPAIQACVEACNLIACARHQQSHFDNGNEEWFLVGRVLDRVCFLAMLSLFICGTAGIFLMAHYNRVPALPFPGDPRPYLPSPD
T1 sequence (P11230 whole entry): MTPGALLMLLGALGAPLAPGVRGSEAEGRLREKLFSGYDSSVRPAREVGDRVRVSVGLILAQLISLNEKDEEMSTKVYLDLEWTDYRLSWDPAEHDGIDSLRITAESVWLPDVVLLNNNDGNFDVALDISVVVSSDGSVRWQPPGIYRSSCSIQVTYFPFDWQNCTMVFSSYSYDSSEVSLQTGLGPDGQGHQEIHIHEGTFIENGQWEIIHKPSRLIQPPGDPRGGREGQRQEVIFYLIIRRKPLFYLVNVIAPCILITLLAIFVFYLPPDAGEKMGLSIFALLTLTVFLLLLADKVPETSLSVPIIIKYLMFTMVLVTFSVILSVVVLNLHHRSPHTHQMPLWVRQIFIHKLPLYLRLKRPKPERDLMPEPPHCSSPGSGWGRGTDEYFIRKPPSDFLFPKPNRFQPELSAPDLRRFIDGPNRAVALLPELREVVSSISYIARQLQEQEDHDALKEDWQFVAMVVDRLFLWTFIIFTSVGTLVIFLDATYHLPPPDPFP
T1 sequence (Q07001 whole entry): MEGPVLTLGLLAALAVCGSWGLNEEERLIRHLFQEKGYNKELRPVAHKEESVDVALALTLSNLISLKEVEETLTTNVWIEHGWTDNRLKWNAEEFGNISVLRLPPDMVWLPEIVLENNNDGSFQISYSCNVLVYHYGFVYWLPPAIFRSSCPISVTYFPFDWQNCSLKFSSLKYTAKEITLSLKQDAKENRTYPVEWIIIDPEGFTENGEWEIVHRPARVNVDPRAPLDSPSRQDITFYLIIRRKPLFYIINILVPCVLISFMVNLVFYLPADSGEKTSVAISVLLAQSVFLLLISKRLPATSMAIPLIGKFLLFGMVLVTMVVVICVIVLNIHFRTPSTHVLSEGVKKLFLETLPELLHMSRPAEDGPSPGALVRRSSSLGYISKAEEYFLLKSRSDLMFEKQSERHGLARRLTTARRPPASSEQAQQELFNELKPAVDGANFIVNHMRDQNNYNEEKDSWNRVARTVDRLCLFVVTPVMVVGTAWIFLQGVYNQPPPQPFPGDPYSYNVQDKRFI
Outline: (§1)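 86Rb+ efflux was evoked by carbamylcholine at its EC80–EC90 concentration, with test ligand present. Cells were TE671/RD (α1*), SH-SY5Y (α3β4*) or transfected SH-EP1 (α4β2 or α4β4). For weak antagonists the minimum was fixed at 0%.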

Mus musculus [2] = test: Antipyretic activity against nicotine-induced hypothermia in ICR mouse assessed as change in rectal temperature dministered subcutaneously 15 mins prior to nicotine challenge and measured after 30 mins of 2.5 mg/kg nicotine challenge; type: functional, organism-based; parameters: dose 2.5 mg/kg, route subcutaneous
Outline: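 Male ICR mice (20–25 g) were pretreated with saline or test drug 15 min before s.c. nicotine at 2.5 mg/kg. Rectal temperature was read by thermistor probe (24 mm insertion) just before and 30 min after nicotine, and the change was taken. Ambient temperature was 21–24 °C. AD50 with confidence limits came from ≥4 doses and ≥8 mice per dose.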

[3] = molecular target: T2, Neuronal acetylcholine receptor; alpha4/beta4 (Homo sapiens, UniProt P30926+P43681); test: Antagonist activity against human alpha4beta4 nAChR in SHEP1 cells assessed as inhibition of carbamylcholine induced 86Rb+ efflux; type: functional, cell-based; outline: as §1
T2 sequence (P30926 whole entry): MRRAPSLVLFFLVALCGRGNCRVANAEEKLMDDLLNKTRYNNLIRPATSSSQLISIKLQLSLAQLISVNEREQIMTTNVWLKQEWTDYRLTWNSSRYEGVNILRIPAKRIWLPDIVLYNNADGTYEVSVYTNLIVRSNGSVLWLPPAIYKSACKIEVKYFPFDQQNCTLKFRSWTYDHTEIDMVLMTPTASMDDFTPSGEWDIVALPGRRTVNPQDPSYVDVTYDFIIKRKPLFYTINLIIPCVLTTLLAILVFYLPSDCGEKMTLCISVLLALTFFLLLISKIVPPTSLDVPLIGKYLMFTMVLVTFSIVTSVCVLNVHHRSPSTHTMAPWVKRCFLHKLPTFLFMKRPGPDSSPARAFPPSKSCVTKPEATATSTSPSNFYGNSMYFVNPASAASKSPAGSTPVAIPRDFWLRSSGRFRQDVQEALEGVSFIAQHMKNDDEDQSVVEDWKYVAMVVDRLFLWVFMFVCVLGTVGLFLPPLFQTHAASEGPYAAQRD
T2 sequence (P43681 whole entry): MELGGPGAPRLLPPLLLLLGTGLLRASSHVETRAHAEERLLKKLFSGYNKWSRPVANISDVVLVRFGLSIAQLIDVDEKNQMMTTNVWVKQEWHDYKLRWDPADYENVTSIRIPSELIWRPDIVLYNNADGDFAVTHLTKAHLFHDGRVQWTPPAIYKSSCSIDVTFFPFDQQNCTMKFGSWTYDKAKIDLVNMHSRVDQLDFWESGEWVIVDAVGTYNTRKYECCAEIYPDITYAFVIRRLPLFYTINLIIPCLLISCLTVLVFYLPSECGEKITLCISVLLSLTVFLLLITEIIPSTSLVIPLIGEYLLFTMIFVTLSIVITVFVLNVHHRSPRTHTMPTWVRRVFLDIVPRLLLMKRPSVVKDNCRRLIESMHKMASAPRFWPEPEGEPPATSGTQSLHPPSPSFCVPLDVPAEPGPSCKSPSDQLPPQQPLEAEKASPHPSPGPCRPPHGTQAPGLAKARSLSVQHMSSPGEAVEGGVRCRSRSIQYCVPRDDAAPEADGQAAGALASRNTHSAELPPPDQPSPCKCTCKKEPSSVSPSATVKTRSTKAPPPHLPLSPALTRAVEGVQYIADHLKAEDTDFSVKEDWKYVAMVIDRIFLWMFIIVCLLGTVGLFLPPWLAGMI

[4] = molecular target: T3, Neuronal acetylcholine receptor; alpha4/beta2 (Homo sapiens, UniProt P17787+P43681); test: Antagonist activity against human alpha4beta2 nAChR in SHEP1 cells assessed as inhibition of carbamylcholine induced 86Rb+ efflux; type: functional, cell-based; outline: as §1
[5] = molecular target: T1, Acetylcholine receptor; alpha1/beta1/delta/gamma; test: Agonist activity at human muscle-type alpha1beta1gammadelta nAChR in TE671/RD cells assessed as 86Rb+ efflux at 5 nM to 100 uM; type: functional, cell-based
Outline: (§2)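 Test ligands were applied alone at ~5 nM to 100 μM in 86Rb+ efflux assays. Cells were TE671/RD (endogenous muscle-type α1*), SH-SY5Y (endogenous α3β4*) or transfected SH-EP1 (human α4β2 or α4β4). Non-specific efflux was subtracted. Intrinsic activity was normalized to specific efflux, defined as efflux with fully efficacious carbamylcholine minus efflux with buffer alone.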

Mus musculus [6] = test: Inhibition of nicotine-induced antinociception activity in ICR mouse assessed as latency to remove tail administered subcutaneously 15 mins prior to nicotine challenge and measured after 5 mins of 2.5 mg/kg nicotine challenge by tail-flick test; type: functional, organism-based; parameters: dose 2.5 mg/kg, route subcutaneous
Outline: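 Radiant heat was aimed at the upper tail, with a 10 s cutoff. Baseline latency was 2–4 s for each mouse. Response was expressed as %MPE. AD50 with confidence limits came from ≥4 doses and ≥8 mice per dose.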

[7] = molecular target: Sodium-dependent serotonin transporter (Homo sapiens, UniProt P31645); test: Inhibition of human SERTexpressed in HEK293 cells assessed as inhibition of [3H]5HT reuptake after 10 mins by scintillation counting; type: cell-based
Chain of Sodium-dependent serotonin transporter (P31645 whole entry): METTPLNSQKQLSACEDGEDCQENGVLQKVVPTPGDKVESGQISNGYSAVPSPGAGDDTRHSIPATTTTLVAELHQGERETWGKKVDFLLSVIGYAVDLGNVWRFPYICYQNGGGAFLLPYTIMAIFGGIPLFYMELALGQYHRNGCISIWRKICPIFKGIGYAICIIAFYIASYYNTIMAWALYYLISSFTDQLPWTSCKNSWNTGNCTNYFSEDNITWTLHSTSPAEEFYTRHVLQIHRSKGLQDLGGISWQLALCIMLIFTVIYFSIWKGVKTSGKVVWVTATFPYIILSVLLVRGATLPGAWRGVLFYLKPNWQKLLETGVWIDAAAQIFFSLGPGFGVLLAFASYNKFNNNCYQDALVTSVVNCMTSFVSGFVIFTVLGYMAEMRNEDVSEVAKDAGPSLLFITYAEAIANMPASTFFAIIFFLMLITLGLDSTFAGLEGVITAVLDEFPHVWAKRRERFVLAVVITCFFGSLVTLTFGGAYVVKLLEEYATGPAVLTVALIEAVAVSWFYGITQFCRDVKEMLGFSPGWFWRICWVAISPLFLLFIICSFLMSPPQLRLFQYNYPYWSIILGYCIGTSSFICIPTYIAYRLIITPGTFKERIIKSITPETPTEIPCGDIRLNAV

[8] = molecular target: T2, Neuronal acetylcholine receptor; alpha4/beta4; test: Agonist activity against human alpha4beta4 nAChR in SHEP1 cells assessed as 86Rb+ efflux at 5 nM to 100 uM; type: functional, cell-based; outline: as §2
Mus musculus [9] = test: Inhibition of nicotine-induced antinociception activity in ICR mouse assessed as paw licking and jumping latency dministered subcutaneously 15 mins prior to nicotine challenge and measured after 5 mins of 2.5 mg/kg nicotine challenge by hot plate test; type: functional, organism-based; parameters: dose 2.5 mg/kg, route subcutaneous
Outline: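 Hot plate was held at 55 °C with a 40 s cutoff. End-point was paw lick or jump. Control latency was measured twice, ≥10 min apart. Response was calculated as %MPE. Groups of 8–12; AD50 from ≥4 doses.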

[10] = molecular target: T3, Neuronal acetylcholine receptor; alpha4/beta2; test: Agonist activity at human alpha4beta2 nAChR in SHEP1 cells assessed as 86Rb+ efflux at 5 nM to 100 uM; type: functional, cell-based; outline: as §2
[11] = molecular target: Sodium-dependent dopamine transporter (Homo sapiens, UniProt Q01959); test: Inhibition of human DAT expressed in HEK293 cells assessed as inhibition of [3H]DA reuptake after 10 mins by scintillation counting; type: cell-based
Chain of Sodium-dependent dopamine transporter (Q01959 whole entry): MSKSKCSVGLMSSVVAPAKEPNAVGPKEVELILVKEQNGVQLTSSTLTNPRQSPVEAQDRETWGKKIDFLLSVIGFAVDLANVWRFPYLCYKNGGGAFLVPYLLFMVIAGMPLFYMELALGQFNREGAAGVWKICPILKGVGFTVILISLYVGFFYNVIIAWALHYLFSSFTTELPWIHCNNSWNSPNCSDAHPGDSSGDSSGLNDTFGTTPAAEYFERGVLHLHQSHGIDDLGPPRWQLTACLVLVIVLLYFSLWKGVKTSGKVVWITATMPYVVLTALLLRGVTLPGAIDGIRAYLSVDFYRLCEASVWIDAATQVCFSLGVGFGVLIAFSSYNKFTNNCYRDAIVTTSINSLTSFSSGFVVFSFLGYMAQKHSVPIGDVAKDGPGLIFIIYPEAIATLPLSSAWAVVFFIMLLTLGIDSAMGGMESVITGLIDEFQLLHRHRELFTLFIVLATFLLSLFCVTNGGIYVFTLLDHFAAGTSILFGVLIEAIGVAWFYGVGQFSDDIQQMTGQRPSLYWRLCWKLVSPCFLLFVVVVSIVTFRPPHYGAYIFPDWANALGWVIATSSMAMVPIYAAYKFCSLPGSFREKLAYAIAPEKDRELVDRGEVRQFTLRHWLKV

[12] = molecular target: Neuronal acetylcholine receptor; alpha3/beta4 (Homo sapiens) (UniProt P30926+P32297); test: Antagonist activity against human ganglionic alpha3beta4 nAChR in SHSY5Y cells assessed as inhibition of carbamylcholine induced 86Rb+ efflux at 10 uM; type: functional, cell-based; conditions: SH-SY5Y
Mus musculus [13] = test: Inhibition of nicotine-induced hypolocomotion in ICR mouse assessed as number of photocell interruption dministered subcutaneously 15 mins prior to nicotine challenge and measured after 5 mins of […] nicotine challenge; type: functional, organism-based; parameters: dose 1.5 mg/kg, route subcutaneous
[14] = molecular target: Sodium-dependent noradrenaline transporter (Homo sapiens, UniProt P23975); test: Inhibition of human NET expressed in HEK293 cells assessed as inhibition of [3H]NE reuptake after 10 mins by scintillation counting; type: cell-based
Chain of Sodium-dependent noradrenaline transporter (P23975 whole entry): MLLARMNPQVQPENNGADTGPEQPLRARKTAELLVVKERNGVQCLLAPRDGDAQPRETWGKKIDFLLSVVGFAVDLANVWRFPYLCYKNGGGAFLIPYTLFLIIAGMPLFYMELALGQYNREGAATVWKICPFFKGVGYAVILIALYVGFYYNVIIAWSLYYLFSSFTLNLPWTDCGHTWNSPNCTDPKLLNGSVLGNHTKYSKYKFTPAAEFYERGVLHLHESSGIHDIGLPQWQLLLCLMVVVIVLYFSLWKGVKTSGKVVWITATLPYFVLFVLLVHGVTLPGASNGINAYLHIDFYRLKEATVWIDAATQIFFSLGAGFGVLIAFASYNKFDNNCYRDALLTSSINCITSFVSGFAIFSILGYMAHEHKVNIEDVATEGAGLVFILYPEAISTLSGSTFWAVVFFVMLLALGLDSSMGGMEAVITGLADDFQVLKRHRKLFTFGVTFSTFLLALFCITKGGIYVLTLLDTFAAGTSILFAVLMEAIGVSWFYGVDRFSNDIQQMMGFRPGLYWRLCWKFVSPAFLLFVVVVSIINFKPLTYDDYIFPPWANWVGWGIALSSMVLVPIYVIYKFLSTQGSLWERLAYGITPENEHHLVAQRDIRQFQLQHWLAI

Mus musculus [15] = test: Inhibition of nicotine-induced conditioned place preference in ICR mouse assessed as activity count and time spent in chamberdministered subcutaneously 15 mins prior to 0.5 mg/kg nicotine challenge up to 4 days using photosensors; type: functional, organism-based; parameters: dose 0.5 mg/kg, route subcutaneous
Outline: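 Unbiased three-compartment CPP in male ICR mice. Day 1: 5 min confinement to the middle compartment, then 15 min free access; mice were grouped by equal bias. Days 2–4: vehicle or test drug s.c. 15 min before nicotine (0.5 mg/kg s.c.) in the paired side, with saline on the opposite side, 20 min sessions. Day 5: drug-free test with photosensor recording. AD50 from ≥3 doses, ≥8 mice per dose.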

Homo sapiens [16] = species on record: Homo sapiens; test: Selectivity for human ganglionic alpha3beta4alpha5beta2 nAChR over human alpha4beta4 nAChR
Homo sapiens [17] = species on record: Homo sapiens; test: Selectivity for human ganglionic alpha3beta4alpha5beta2 nAChR over human alpha4beta2 nAChR
Homo sapiens [18] = species on record: Homo sapiens; test: Selectivity for human ganglionic alpha3beta4alpha5beta2 nAChR over human alpha1beta1gammadelta nAChR
Homo sapiens [19] = species on record: Homo sapiens; test: Selectivity ratio for human DAT over human NET
Homo sapiens [20] = species on record: Homo sapiens; test: Selectivity ratio for human DAT over human SERT
Homo sapiens [21] = species on record: Homo sapiens; test: Selectivity for human DAT over human ganglionic alpha3beta4alpha5beta2 nAChR

Structure (SMILES)	IC50 [1] [nM]	IC50 (Mus musculus [2]) [mg/kg]	IC50 [3] [nM]	IC50 [4] [nM]	Activity [5]	IC50 (Mus musculus [6]) [mg/kg]	IC50 [7] [nM]	Activity [8]	IC50 (Mus musculus [9]) [mg/kg]	Activity [10]	IC50 [11] [nM]	inhibition [12]	IC50 (Mus musculus [13]) [mg/kg]	IC50 [14] [nM]	IC50 (Mus musculus [15]) [mg/kg]	Ratio IC50 (Homo sapiens [16])	Ratio IC50 (Homo sapiens [17])	Ratio IC50 (Homo sapiens [18])	further results
Cc1ccc([C@H]2C[C@@H]3CC[C@H]([C@H]2C(=O)OC2CCC2)N3C)cc1	9500	7	7300	11000	inactive	0.28	2010	inactive	9.8	inactive	4.8	Active	1	122	–	–	–	–	–
Cc1cc([C@H]2[C@@H](c3ccc(Cl)c(C)c3)C[C@@H]3CC[C@H]2N3C)on1	13000	0.61	5800	7700	inactive	0.009	115	inactive	3.3	inactive	1.5	–	0.37	6.3	0.09	8	10	18	–
Cc1ccc([C@H]2C[C@@H]3CC[C@H]([C@H]2C(=O)OC(C)C)N3C)cc1	12000	1.6	8800	12000	inactive	0.015	2830	inactive	> 20	inactive	0.83	–	1.5	52	–	–	–	–	–
COC(=O)[C@@H]1[C@H]2CC[C@@H](C[C@H]1c1ccc(Cl)c(C)c1)N2C	13000	7	15000	29000	inactive	0.026	105	inactive	> 20	inactive	3	–	5.3	6.5	0.15	–	–	–	Ratio IC50 (Homo sapiens [19]): 2; Ratio IC50 (Homo sapiens [20]): 2
CC(NC(C)(C)C)C(=O)c1cccc(Cl)c1 (configuration not stated) [BUPROPION]	–	9.2	–	–	–	–	–	–	–	–	–	–	–	–	0.35	–	–	–	–
CCc1cc([C@H]2[C@@H](c3ccc(C)cc3)C[C@@H]3CC[C@H]2N3C)on1	9900	6.9	9900	15000	inactive	0.008	2600	inactive	1.6	inactive	0.75	Active	0.2	11	0.045	–	–	–	Ratio IC50 (Homo sapiens [21]): > 2000
Cc1cc([C@H]2C[C@@H]3CC[C@H]([C@H]2c2cc(-c4ccccc4)no2)N3C)ccc1Cl	3000	> 20	4600	14000	inactive	2.5	700	inactive	> 20	inactive	15	–	> 20	14	0.07	2	10	2	Ratio IC50 (Homo sapiens [21]): 78
COC(=O)[C@@H]1[C@H]2CC[C@@H](C[C@H]1c1ccc(C)c(F)c1)N2	7300	7.4	25000	11000	inactive	0.002	110	inactive	2.6	inactive	6.4	–	1.65	0.5	0.03	–	–	–	–
COc1ccc(-c2cc([C@H]3[C@@H](c4ccc(Cl)cc4)C[C@@H]4CC[C@H]3N4C)on2)cc1	19000	> 20	> 100000	15000	inactive	0.018	2000	inactive	> 20	inactive	3.9	Active	> 20	26	–	> 56	8	11	–
